The source made the active and inactive calls. The calls are words filed in the database; no cut-off is given here.
Tests used:
[1] = Drug uptake in SCID mouse xenografted with human MOLM16 cells assessed as drug level in plasma at 50 mg/kg, iv measured after 24 hrs by LC-MS/MS; format: ADME, organism-based
Outline: (§1)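 SCID mice bearing MOLM-16 xenografts given a single iv dose of 50 mg/kg. Concentrations of parent and hydrolysis product measured in plasma (ng/mL) and tumor tissue (ng/g) at 1, 6 and 24 h.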

[2] = Drug uptake in SCID mouse xenografted with human MOLM16 cells assessed as drug level in tumor tissue at 50 mg/kg, iv measured after 24 hrs by LC-MS/MS; format: ADME, organism-based; details: read-out: Drug uptake; outline: as §1
[3] = target: Signal transducer and activator of transcription 3 (Homo sapiens, UniProt P40763); assay: Binding affinity to recombinant STAT3 (unknown origin) assessed as inhibition constant incubated for 1 hr by fluorescence polarization assay
Outline: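 Competitive fluorescence-polarization binding assay with recombinant human STAT3 protein. Ki derived from competitive binding curves.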

[4] = Drug metabolism in complete cell culture medium assessed as 5-amino-4-(4-(8-((5S,8S,10aR)-8-((S)-5-amino-1-(benzhydrylamino)-1,5-dioxopentan-2-ylcarbamoyl)-6-oxo-5-(5-(phosphonocarbonyl)-1H-indole-2-carboxamido)octahydropyrrolo[1,2-a][1,5]diazocin-3(4H)-yl)-8-oxooct-1-ynyl)-1-oxoisoindolin-2-yl)-5-oxopentanoic acid after 96 hrs by LC/MS/MS analysis
Outline: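 Parent compound incubated in the cell culture medium used for the cellular assays, with or without cells, at 37 °C. Percentages of the hydrolysis product and the glutarimide ring-opened product measured at time points up to 96 h.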

[5] = Drug uptake in SCID mouse xenografted with human MOLM16 cells assessed as drug level in plasma at 50 mg/kg, iv measured after 6 hrs by LC-MS/MS; format: ADME, organism-based; outline: as §1
[6] = target: T1, Signal transducer and activator of transcription 2 (Homo sapiens, UniProt P52630); assay: Induction of STAT2 degradation in human SUP-M2 cells at 0.25 to 100 uM incubated for 14 hrs by Western blot analysis; format: cell-based; details: SUPM2, dose 0.25-100 µM
Outline: (§2)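 SU-DHL-1 or SUP-M2 cells treated over 25 nM to 100 μM. STAT family proteins assessed by Western blot.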

[7] = target: T2, Signal transducer and activator of transcription 6 (Homo sapiens) (UniProt P42226); assay: Induction of STAT6 degradation in human MOLM16 cells at 0.25 to 100 uM incubated for 4 hrs by Western blot analysis; format: cell-based; details: dose 0.25-100 µM
T2 sequence (whole entry): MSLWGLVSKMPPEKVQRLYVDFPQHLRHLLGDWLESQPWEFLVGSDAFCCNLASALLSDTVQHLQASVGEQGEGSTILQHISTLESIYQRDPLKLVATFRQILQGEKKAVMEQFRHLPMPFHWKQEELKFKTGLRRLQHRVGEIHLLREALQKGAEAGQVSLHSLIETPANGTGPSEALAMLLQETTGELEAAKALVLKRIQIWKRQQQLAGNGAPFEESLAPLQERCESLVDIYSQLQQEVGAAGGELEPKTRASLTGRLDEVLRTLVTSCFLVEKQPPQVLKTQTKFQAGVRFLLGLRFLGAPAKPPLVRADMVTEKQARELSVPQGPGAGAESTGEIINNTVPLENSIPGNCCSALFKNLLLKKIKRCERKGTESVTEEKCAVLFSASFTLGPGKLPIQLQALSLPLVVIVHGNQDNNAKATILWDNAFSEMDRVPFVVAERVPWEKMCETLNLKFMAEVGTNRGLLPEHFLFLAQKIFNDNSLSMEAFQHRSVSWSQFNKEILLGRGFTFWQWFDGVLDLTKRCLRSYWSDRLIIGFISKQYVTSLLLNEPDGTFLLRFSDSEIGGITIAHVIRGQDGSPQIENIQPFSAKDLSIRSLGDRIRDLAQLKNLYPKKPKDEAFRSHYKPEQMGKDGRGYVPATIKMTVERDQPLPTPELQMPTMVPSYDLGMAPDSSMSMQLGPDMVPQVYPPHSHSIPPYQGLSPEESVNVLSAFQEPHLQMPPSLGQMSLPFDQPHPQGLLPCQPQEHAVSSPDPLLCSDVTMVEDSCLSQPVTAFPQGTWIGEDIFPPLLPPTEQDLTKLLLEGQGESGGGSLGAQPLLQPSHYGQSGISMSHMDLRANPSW
Outline: (§3)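 Cells treated 4 h with compounds across 25 nM to 100 μM; STAT proteins detected by Western blot with GAPDH as loading control; STAT3 DC50 estimated by densitometry of STAT3 relative to GAPDH. Applies to MOLM-16 for all STATs, and to SU-DHL-1 and SUP-M2 for STAT3.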

[8] = target: T2, Signal transducer and activator of transcription 6 (Homo sapiens); assay: Induction of STAT6 degradation in human SUP-M2 cells at 0.25 to 100 uM incubated for 14 hrs by Western blot analysis; format: cell-based; details: SUPM2, dose 0.25-100 µM
[9] = target: T2, Signal transducer and activator of transcription 6 (Homo sapiens); assay: Induction of STAT6 degradation in human SU-DHL-1 cells at 0.25 to 100 uM incubated for 14 hrs by Western blot analysis; format: cell-based; details: dose 0.25-100 µM
[10] = target: T1, Signal transducer and activator of transcription 2; assay: Induction of STAT2 degradation in human SU-DHL-1 cells at 0.25 to 100 uM incubated for 14 hrs by Western blot analysis; format: cell-based; details: dose 0.25-100 µM; outline: as §2
[11] = target: T3, Signal transducer and activator of transcription 5A (Homo sapiens) (UniProt P42229); assay: Induction of STAT5 degradation in human MOLM16 cells at 0.25 to 100 uM incubated for 4 hrs by Western blot analysis; format: cell-based; details: dose 0.25-100 µM; outline: as §3
T3 sequence (whole entry): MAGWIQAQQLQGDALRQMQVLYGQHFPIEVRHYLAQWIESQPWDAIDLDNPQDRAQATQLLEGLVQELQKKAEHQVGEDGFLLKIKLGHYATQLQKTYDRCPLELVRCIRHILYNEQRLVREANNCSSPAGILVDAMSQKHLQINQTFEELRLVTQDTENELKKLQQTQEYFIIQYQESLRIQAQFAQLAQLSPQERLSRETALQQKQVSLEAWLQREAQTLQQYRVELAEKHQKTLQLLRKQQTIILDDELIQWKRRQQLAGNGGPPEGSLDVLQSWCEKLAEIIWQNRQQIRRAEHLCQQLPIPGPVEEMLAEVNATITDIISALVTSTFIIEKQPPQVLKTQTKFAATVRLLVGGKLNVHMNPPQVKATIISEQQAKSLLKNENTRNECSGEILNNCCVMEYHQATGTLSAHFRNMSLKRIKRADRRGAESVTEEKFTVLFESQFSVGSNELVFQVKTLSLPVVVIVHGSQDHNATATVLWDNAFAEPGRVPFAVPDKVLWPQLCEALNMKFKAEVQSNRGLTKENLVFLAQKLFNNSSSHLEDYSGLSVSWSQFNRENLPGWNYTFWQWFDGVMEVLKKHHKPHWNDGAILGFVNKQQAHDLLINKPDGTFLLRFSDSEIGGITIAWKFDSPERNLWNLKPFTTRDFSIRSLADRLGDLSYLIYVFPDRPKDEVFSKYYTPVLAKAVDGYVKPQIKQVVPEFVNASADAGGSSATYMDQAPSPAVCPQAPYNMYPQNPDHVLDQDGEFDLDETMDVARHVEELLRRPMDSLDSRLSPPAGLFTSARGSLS

T1 sequence (P52630 whole entry): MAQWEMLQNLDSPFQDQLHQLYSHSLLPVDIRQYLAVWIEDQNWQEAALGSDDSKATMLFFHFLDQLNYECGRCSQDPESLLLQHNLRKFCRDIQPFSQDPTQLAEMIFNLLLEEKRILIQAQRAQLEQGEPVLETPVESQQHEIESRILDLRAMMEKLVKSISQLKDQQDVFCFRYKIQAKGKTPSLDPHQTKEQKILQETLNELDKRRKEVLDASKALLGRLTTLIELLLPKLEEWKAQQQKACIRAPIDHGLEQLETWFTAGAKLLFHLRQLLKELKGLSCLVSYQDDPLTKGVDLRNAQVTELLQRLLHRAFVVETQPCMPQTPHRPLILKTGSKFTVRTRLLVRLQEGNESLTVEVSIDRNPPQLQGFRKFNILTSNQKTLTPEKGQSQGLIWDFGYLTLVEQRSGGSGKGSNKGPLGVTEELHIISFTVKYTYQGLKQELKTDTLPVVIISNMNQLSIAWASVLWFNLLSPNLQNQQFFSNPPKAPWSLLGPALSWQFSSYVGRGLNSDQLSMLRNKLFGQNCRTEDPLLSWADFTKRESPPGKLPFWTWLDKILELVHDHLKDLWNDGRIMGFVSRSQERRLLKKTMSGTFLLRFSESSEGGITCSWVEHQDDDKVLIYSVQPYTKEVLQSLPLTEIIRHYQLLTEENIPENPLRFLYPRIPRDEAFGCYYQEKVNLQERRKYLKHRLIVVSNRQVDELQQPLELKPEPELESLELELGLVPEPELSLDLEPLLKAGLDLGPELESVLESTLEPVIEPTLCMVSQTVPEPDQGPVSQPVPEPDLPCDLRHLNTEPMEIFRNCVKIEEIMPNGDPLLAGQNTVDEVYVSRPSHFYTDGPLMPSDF
Chain of Signal transducer and activator of transcription 3 (P40763 whole entry): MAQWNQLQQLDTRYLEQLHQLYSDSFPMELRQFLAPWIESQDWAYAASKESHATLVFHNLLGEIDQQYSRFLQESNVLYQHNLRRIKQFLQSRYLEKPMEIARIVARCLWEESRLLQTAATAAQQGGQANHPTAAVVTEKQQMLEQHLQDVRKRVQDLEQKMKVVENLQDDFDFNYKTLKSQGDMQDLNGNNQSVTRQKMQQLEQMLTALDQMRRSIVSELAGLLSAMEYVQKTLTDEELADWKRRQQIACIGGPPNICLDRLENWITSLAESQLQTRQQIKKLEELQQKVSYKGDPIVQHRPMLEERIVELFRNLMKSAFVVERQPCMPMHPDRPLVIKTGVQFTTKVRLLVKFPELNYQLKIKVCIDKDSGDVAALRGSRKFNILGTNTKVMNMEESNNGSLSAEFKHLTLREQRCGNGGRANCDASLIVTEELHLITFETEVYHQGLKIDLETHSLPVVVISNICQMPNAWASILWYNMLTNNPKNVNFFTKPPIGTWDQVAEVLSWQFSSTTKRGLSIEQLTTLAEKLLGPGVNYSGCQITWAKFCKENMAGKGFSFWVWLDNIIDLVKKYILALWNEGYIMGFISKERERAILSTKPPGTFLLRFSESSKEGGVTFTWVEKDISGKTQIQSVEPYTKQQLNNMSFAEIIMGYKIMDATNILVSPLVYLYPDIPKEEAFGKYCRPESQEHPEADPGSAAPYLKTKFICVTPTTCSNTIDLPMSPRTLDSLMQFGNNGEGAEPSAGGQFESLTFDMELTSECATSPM

| Compound | concentration at 24 h [1] [ng/mL] | concentration at 24 h [2] [ng/g] | Ki [3] [nM] | Drug metabolism [4] [%] | concentration at 6 h [5] [ng/mL] | Activity [6] | Activity [7] | Activity [8] | Activity [9] | Activity [10] | Activity [11] |
| --- | --- | --- | --- | --- | --- | --- | --- | --- | --- | --- | --- |
| NC(=O)CC[C@H](NC(=O)[C@@H]1CC[C@@H]2CCN(C(=O)CCCCCC#Cc3cccc4c3CN(C3CCC(=O)NC3=O)C4=O)C[C@H](NC(=O)c3cc4cc(C(F)(F)P(=O)(O)O)ccc4[nH]3)C(=O)N21)C(=O)NC(c1ccccc1)c1ccccc1 (stereo partly drawn) | 58 | 275 | 11.7 | 10 | 1300 |  |  |  |  |  |  |
| CC(=O)N1CC[C@H]2CC[C@@H](C(=O)N[C@@H](CCC(N)=O)C(=O)NC(c3ccccc3)c3ccccc3)N2C(=O)[C@@H](NC(=O)c2cc3cc(C(=O)P(=O)(O)O)ccc3[nH]2)C1 |  |  |  |  |  | inactive | inactive | inactive | inactive | inactive | inactive |
| NC(=O)CC[C@H](NC(=O)[C@@H]1CC[C@@H]2CCN(C(=O)CCCCCC#Cc3cccc4c3CN(C3CCC(=O)NC3=O)C4=O)C[C@H](NC(=O)c3cc4cc(C(=O)P(=O)(O)O)ccc4[nH]3)C(=O)N21)C(=O)NC(c1ccccc1)c1ccccc1 (stereo partly drawn) | 1360 | 1800 | 5.1 | < 10 | 49200 | inactive | inactive | inactive | inactive | inactive | inactive |
| CC(=O)N1CC[C@H]2CC[C@@H](C(=O)N[C@@H](CCC(N)=O)C(=O)NC(c3ccccc3)c3ccccc3)N2C(=O)[C@@H](NC(=O)c2cc3cc(C(F)(F)P(=O)(O)O)ccc3[nH]2)C1 |  |  |  |  |  | inactive | inactive | inactive | inactive | inactive | inactive |
